According to PMC5361409 (Bioorganic & medicinal chemistry letters, 2016):
“Also recorded” adds a separate entry of the source.

Tests used:
[1] = biological target: T1, dopamine D4 receptor (D4R) (Homo sapiens, UniProt P21917); assay: D4 radioligand binding assay using Spiperone at EuroFins; settings: run in duplicate
T1 sequence (P21917 1-419): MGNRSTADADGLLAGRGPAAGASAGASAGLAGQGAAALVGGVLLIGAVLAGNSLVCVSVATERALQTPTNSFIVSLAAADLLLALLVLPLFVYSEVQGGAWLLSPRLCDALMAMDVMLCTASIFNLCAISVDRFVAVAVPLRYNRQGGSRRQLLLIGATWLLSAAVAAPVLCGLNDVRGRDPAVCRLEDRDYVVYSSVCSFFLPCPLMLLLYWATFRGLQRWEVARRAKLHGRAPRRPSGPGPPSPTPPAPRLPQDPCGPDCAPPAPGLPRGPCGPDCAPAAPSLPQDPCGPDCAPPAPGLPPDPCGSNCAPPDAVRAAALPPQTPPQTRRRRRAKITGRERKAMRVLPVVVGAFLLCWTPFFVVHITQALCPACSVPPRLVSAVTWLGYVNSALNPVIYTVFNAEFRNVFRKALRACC

[2] = Intrinsic clearance in rat liver microsomes; assay type: in vitro ADME
[3] = Intrinsic clearance in human liver microsomes; assay type: in vitro ADME; settings: for CLint scaled: human, liver microsomes; for predicted clearance: predicted from CLINT in liver microsomes (rat and human), in words
[4] = biological target: D3 (Homo sapiens, UniProt P35462); assay: Dopamine receptor selectivity, radioligand binding at EuroFins: D3; settings: read-out: % inhibition at 10 µM D3 (%)
D3, sequence (P35462 whole entry): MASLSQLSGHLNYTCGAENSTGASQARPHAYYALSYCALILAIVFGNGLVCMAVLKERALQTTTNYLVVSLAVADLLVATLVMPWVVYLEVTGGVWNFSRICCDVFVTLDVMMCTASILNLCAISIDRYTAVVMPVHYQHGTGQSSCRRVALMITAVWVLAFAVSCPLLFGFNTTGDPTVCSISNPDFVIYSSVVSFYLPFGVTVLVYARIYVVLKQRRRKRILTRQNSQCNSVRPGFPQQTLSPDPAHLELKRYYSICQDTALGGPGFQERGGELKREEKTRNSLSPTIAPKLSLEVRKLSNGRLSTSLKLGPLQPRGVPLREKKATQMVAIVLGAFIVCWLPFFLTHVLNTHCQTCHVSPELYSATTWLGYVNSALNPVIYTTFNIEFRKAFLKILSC
In short: (§1)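 Contract radioligand binding screen against the indicated human dopamine receptor subtype. Each test compound was run in duplicate, and the read-out is percent inhibition of specific radioligand binding.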

[5] = biological target: D1 (Homo sapiens, UniProt P21728); assay: Dopamine receptor selectivity, radioligand binding at EuroFins: D1; settings: read-out: % inhibition at 10 µM D1 (%)
D1, sequence (P21728 whole entry): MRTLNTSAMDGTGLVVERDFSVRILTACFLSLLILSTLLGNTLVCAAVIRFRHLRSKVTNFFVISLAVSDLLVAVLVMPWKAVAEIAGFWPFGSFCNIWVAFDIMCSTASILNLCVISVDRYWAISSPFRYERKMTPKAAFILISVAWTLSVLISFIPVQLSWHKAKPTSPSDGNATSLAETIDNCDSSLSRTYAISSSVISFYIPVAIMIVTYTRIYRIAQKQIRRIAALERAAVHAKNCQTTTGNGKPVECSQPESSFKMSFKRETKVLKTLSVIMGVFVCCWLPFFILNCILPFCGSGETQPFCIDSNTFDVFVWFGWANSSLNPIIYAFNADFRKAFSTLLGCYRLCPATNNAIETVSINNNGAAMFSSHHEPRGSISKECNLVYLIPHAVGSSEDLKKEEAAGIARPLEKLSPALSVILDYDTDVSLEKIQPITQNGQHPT
In short: as §1

[6] = biological target: D5 (Homo sapiens, UniProt P21918); assay: Dopamine receptor selectivity, radioligand binding at EuroFins: D5; settings: read-out: % inhibition at 10 µM D5 (%)
D5, sequence (P21918 whole entry): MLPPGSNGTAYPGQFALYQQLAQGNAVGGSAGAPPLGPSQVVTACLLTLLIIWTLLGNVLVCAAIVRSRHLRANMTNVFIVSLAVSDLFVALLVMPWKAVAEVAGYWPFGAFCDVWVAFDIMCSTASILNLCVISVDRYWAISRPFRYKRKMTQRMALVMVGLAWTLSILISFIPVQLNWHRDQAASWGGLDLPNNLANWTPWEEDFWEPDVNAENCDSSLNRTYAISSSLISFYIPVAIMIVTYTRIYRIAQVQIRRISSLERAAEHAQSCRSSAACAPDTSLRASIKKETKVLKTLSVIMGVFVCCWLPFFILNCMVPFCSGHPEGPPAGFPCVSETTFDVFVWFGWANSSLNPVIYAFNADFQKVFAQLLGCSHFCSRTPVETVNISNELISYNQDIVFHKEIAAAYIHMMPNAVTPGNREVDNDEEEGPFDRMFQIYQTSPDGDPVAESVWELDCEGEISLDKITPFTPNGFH
In short: as §1

[7] = system: other dopamine receptors (D1, D2L, D2S, D3, and D5); assay: Selectivity against the other dopamine receptors; assay type: binding; settings: for selectivity against all of the dopamine receptors tested: in words
[8] = Metabolic soft-spot experiment in rat liver microsomes; assay type: in vitro ADME
[9] = Metabolic soft-spot experiment in human liver microsomes; assay type: in vitro ADME
[10] = in the presence of NADPH, in words

CLint scaled [2] [mL/min/kg] | CLint scaled [3] [mL/min/kg] | inhibition at 10 µM [4] [%] | inhibition at 10 µM [5] [%] | inhibition at 10 µM [6] [%] | SMILES | further results
 |  |  |  |  | Clc1ccc(CN2CCO[C@H](CCc3ccccc3)C2)cc1 [ML398] | IC50 [1]: 0.13 µM; Ki [1]: 0.036 µM
184 | 31.6 |  |  |  | COc1ccc2c(CN3CCO[C@H](COc4ccccc4)C3)c[nH]c2c1 [Compound 4dd] | 
1770 | 68.9 | < 50 | < 50 | < 50 | COc1cc(CN2CCO[C@H](COc3cccc(F)c3)C2)ccc1Cl [Compound 5n] | 
 |  | < 50 | < 50 | < 50 | c1ccc(OC[C@@H]2CN(Cc3n[nH]c4ccccc34)CCO2)cc1 [Compound 4v] | 
4520 | 147 |  |  |  | Clc1ccc(CN2CCO[C@H](COc3ccccc3)C2)cc1 [Compound 4a] | 
2130 | 71.9 |  |  |  | COc1ccc(CN2CCO[C@H](COc3ccccc3)C2)cc1F [Compound 4l] | 
247 | 50.5 |  |  |  | Fc1cc(CN2CCO[C@H](COc3ccccc3)C2)ccc1C(F)(F)F [Compound 4j] | 
614 | 46.7 |  |  |  | Clc1ccc2c(CN3CCO[C@H](COc4ccccc4)C3)c[nH]c2c1 [Compound 4aa] | 
251 | 65.3 |  |  |  | Fc1cc(CN2CCO[C@H](COc3ccccc3)C2)ccc1Cl [Compound 4g] | predicted clearance [3]: moderate
6440 | 366 | < 50 | < 50 | < 50 | Cc1ccc(CN2CCO[C@H](CSc3ccccc3)C2)cc1C [Compound 5bb] | selectivity for D4 over the other dopamine receptors [7]: > 1000 fold; selectivity against all of the dopamine receptors tested [7]: completely selective
621 | 50.5 |  |  |  | Clc1ccc(CN2CCO[C@H](COc3ccccc3)C2)cc1Cl [Compound 4i] | 
1500 | 79.7 |  |  |  | COc1cc(CN2CCO[C@H](COc3ccccc3)C2)ccc1Cl [Compound 4p] | 
1500 | 93 | < 50 | < 50 | < 50 | COc1ccc(CN2CCO[C@H](COc3cccc(F)c3)C2)cc1Cl [Compound 5m] | 
3220 | 122 | < 50 | < 50 | < 50 | Clc1ccc(CN2CCO[C@H](CSc3ccccc3)C2)cc1 [Compound 5aa] | selectivity for D4 over the other dopamine receptors [7]: > 1000 fold; selectivity against all of the dopamine receptors tested [7]: completely selective
4010 | 101 | < 50 | < 50 | < 50 | Fc1ccc2c(CN3CCO[C@H](COc4cccc(F)n4)C3)c[nH]c2c1 [Compound 5u] | selectivity against all of the dopamine receptors tested [7]: fully selective
433 | 60.5 |  |  |  | Cn1ncc2cc(CN3CCO[C@H](COc4ccccc4)C3)ccc21 [Compound 4y] | 
 |  | < 50 | < 50 | < 50 | Cc1ccc(CN2CCO[C@H](COc3ccccc3)C2)cc1C [Compound 4b] | 
1690 | 71.1 |  |  |  | Fc1ccc2c(CN3CCO[C@H](COc4ccccc4)C3)c[nH]c2c1 [Compound 4ee] | 
1600 | 78.7 | < 50 | < 50 | < 50 | COc1ccc(CN2CCO[C@H](COc3ccccc3)C2)cc1Cl [Compound 4n] | 
 |  | < 50 | < 50 | < 50 | c1ccc(OC[C@@H]2CN(Cc3ncn4ccccc34)CCO2)cc1 [Compound 4u] | 
154 | 17.3 |  |  |  | c1ccc(OC[C@@H]2CN(Cc3cn4ccccc4n3)CCO2)cc1 [Compound 4t] | predicted clearance [3]: moderate
5310 | 98.2 |  |  |  | Clc1ccc(CN2CCO[C@H](COc3cccc(Cl)n3)C2)cc1 [Compound 5z] | 
4200 | 230 | < 50 | < 50 | < 50 | Fc1ccc2c(CN3CCO[C@H](COc4cccc(Cl)n4)C3)c[nH]c2c1 [Compound 5y, (S)-2-(((6-chloropyridin-2-yl)oxy)methyl)-4-((6-fluoro-1H-indol-3-yl)methyl)morpholine] | major metabolite in rat microsomes ([8]; Compound B = N-dealkylation + oxidation): Compound B; extent of metabolism in rat liver microsomes [8, 10]: highly metabolized; selectivity for D4 over the other dopamine receptors [7]: > 1000 fold; selectivity against all of the dopamine receptors tested [7]: fully selective; also recorded: completely selective; major metabolite in human microsomes ([9]; Compound A = N-dealkylation): Compound A; extent of metabolism in human liver microsomes [9, 10]: highly metabolized
3140 | 135 |  |  |  | c1ccc(OC[C@@H]2CN(Cc3ccc4[nH]ccc4c3)CCO2)cc1 [Compound 4z] | 
